This passage reports Ki, CC50 and Activity results from ChEMBL document CHEMBL2150991, “Synthesis of novel N-branched acyclic nucleoside phosphonates as potent and selective inhibitors of human, Plasmodium falciparum and Plasmodium vivax 6-oxopurine phosphoribosyltransferases” (J Med Chem, 2012).

Converted amounts (≈) assume the structure as drawn.

Series [1] can be described thus: Inhibition of Plasmodium falciparum recombinant HGPRT expressed in Escherichia coli using Prib-PP as substrate by spectrophotometric assay in presence of guanine. Summed up: (§1)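 Continuous spectrophotometric assay at 25 °C in 0.1 M Tris-HCl, 10 mM MgCl₂, pH 7.4. PRib-PP is the variable substrate. Guanine is held fixed at a saturating 60 μM. Values are apparent Ki, since only one concentration of the second substrate was used. Each was calculated from Km(app) = Km(1 + [I]/Ki(app)).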

Series [2] is described as follows: Inhibition of Plasmodium vivax HGPRT using Prib-PP as substrate by spectrophotometric assay in presence of guanine. In a few lines: as §1
Series [3] addresses T1, Hypoxanthine-guanine phosphoribosyltransferase (Homo sapiens, UniProt P00492).
T1 sequence (P00492 whole entry): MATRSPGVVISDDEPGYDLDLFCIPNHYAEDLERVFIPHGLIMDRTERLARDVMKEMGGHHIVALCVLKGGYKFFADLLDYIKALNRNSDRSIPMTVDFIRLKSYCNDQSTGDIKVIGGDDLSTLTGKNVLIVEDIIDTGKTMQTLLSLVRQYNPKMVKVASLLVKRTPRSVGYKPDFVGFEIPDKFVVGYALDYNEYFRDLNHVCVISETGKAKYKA
As to the kind of experiment: Inhibition of human HGPRT using Prib-PP as substrate by spectrophotometric assay in presence of guanine. Summed up: as §1

Series [4] is described as follows: Cytotoxicity against human HEL cells. The format is cell-based.
Series [5] can be described thus: Cytotoxicity african green monkey Vero cells. The format is cell-based. Conditions: chlorocebus sabaeus.
A short description of series [6]: Cytotoxicity against cat CRFK cells. Format: cell-based, Felis catus.
In another series the test system is L1210. The series can be described thus: Cytostatic activity against mouse L1210 cells. Format: ADME, cell-based.
The next series has as its system CCRF-CEM. The series can be described thus: Cytostatic activity against human CCRF-CEM cells. The format is ADME, cell-based.
The subject of another series is HL-60. As to the kind of experiment: Cytostatic activity against human HL60 cells. The format is ADME, cell-based.
Series [7] is described as follows: Cytostatic activity against human HeLaS3 cells. Format: ADME, cell-based. Conditions: hela s3.

As usually defined, the Ki is the equilibrium dissociation constant of an inhibitor or competing ligand from its target. As a reminder, the CC50 is the concentration that lowers cell viability or growth by half. As for `O=C(O)CCN(CCn1cnc2c(=O)[nH]cnc21)CCP(=O)(O)O`, the Ki was 400 nM in series [1], 41 µM in series [2] and > 240000 nM in series [3]. In addition, the CC50 in series [4], in series [5] and in series [6] was > 100 µg/mL in each case. Besides, the Activity entry (in the series on L1210; in the series with CCRF-CEM; with HL-60; in series [7]) was “Non-toxic” throughout.
Take `O=C(O)CN(CCn1cnc2c(=O)[nH]cnc21)CCP(=O)(O)O`: the Ki in series [2] came out at 178 µM; in series [3], 32000 nM. For the same compound, the CC50 in series [4], in [5] and in series [6] was > 100 µg/mL each time. Further, the Activity result (in the series with L1210; with CCRF-CEM; with HL-60; in [7]) was “Non-toxic” throughout.
For the compound `Nc1nc2c(ncn2CCN(CCP(=O)(O)O)CCP(=O)(O)O)c(=O)[nH]1`, the figures for the Ki in series [1], in series [2] and in [3] were 300 nM, 0.9 µM and 200 nM, respectively. The CC50 in series [4], in series [5] and in [6] was > 100 µg/mL each time. Besides, the Activity entry (in the series on L1210; in the series with CCRF-CEM; in the series with HL-60; in series [7]) was “Non-toxic” throughout.
On to `Nc1nc2c(ncn2CCN(CCO)CCP(=O)(O)O)c(=O)[nH]1`, for which the values for the Ki in series [1], in [2] and in [3] were 200 nM, 1.4 µM and 70 nM, respectively. The CC50 in [4] is > 100 µg/mL. The Activity result (with L1210; in the series on CCRF-CEM; with HL-60; in [7]) was “Non-toxic” throughout.
For `CCOC(=O)CN(CCn1cnc2c(=O)[nH]c(N)nc21)CCP(=O)(O)O`, the results for the Ki in series [1], in series [2] and in [3] were 1700 nM, 1.5 µM and 100 nM, respectively. Moreover, the CC50 in [4], in [5] and in series [6] was > 100 µg/mL throughout. In addition, the Activity result (in the series with L1210; with CCRF-CEM; with HL-60; in series [7]) was “Non-toxic” throughout.
Turning to `O=C(O)CCCN(CCn1cnc2c(=O)[nH]cnc21)CCP(=O)(O)O`, the results for the Ki in [1], in series [2] and in [3] were ≥ 210000 nM, 1.6 µM and 5400 nM, respectively. Moreover, the CC50 in series [4], in [5] and in series [6] was > 100 µg/mL in each case. The Activity entry (in the series with L1210; in the series with CCRF-CEM; in the series on HL-60; in series [7]) was “Non-toxic” each time.
With `O=c1[nH]cnc2c1ncn2CCNCCP(=O)(O)O`, the Ki in series [1] was ≥ 200000 nM; in series [2], ≥ 250 µM. The CC50 in series [4] is > 100 µg/mL. The Activity result (in the series with L1210; with CCRF-CEM; in the series on HL-60; in [7]) was “Non-toxic” throughout.
`O=c1[nH]cnc2c1ncn2CCN(CCO)CCP(=O)(O)O`: the values for the Ki in series [1], in [2] and in series [3] were 2600 nM, 21 µM and 5500 nM, respectively. Also, the half-maximal cytotoxic concentration (CC50) in series [4], in series [5] and in series [6] was > 100 µg/mL each time. Moreover, the Activity entry (with L1210; in the series on CCRF-CEM; in the series with HL-60; in series [7]) was “Non-toxic” throughout.
On to `N#CCCN(CCn1cnc2c(=O)[nH]cnc21)CCP(=O)(O)O`, for which the Ki amounted to 200 nM in [1], 0.7 µM in series [2] and 2400 nM in series [3]. The CC50 in [4], in series [5] and in [6] was > 100 µg/mL each time. The Activity entry (in the series on L1210; in the series on CCRF-CEM; in the series on HL-60; in series [7]) was “Non-toxic” each time.
Consider `CCOC(=O)CN(CCn1cnc2c(=O)[nH]cnc21)CCP(=O)(O)O`, for which the Ki stood at 1900 nM in [1], 11 µM in [2] and 2600 nM in series [3]. Further, the CC50 in series [4], in [5] and in series [6] was > 100 µg/mL in each case. The Activity result (in the series with L1210; in the series with CCRF-CEM; with HL-60; in series [7]) was “Non-toxic” throughout.
Regarding `COC(=O)CCN(CCn1cnc2c(=O)[nH]c(N)nc21)CCP(=O)(O)O`, the Ki is 100 nM in series [1], 4 µM in series [2] and 500 nM in series [3]. Further, the CC50 in series [4], in series [5] and in [6] was > 100 µg/mL each time. Also, the Activity entry (with L1210; with CCRF-CEM; in the series on HL-60; in series [7]) was “Non-toxic” throughout.
In the case of `Nc1nc2c(ncn2CCN(CCCC(=O)O)CCP(=O)(O)O)c(=O)[nH]1`, the Ki in series [2] amounted to 25 µM; in [3], 100 nM. Besides, the CC50 in series [4], in [5] and in series [6] was > 100 µg/mL each time. Moreover, the Activity result (with L1210; in the series with CCRF-CEM; with HL-60; in [7]) was “Non-toxic” in each case.
For `N#CCCN(CCn1cnc2c(=O)[nH]c(N)nc21)CCP(=O)(O)O`, the Ki was determined as 200 nM in series [1], 0.3 µM in [2] and 70 nM in series [3]. Moreover, the CC50 in series [4], in [5] and in [6] was > 100 µg/mL in each case. The Activity entry (in the series with L1210; with CCRF-CEM; in the series on HL-60; in [7]) was “Non-toxic” throughout.
As for `COC(=O)CCCN(CCn1cnc2c(=O)[nH]cnc21)CCP(=O)(O)O`, the Ki in series [1] is ≥ 220000 nM; in series [2], > 250 µM; in [3] it was 22000 nM. In addition, the CC50 in series [4], in series [5] and in series [6] was > 100 µg/mL in each case. The Activity entry (with L1210; in the series on CCRF-CEM; in the series on HL-60; in [7]) was “Non-toxic” each time.
`N#CCCCN(CCn1cnc2c(=O)[nH]c(N)nc21)CCP(=O)(O)O`: the Ki turned out to be 4000 nM in [1], 8 µM in series [2] and 600 nM in series [3]. Besides, the 50% cytotoxic concentration (CC50) in series [4], in [5] and in [6] was > 100 µg/mL in each case. Besides, the Activity result (with L1210; in the series with CCRF-CEM; in the series on HL-60; in series [7]) was “Non-toxic” in each case.
`Nc1nc2c(ncn2CCNCCP(=O)(O)O)c(=O)[nH]1`: the Ki in series [1] stood at 16000 nM; in [2], 11 µM. The CC50 in series [4] is > 100 µg/mL. Moreover, the Activity result (in the series with L1210; with CCRF-CEM; with HL-60; in [7]) was “Non-toxic” each time.
On to `COC(=O)CCCN(CCn1cnc2c(=O)[nH]c(N)nc21)CCP(=O)(O)O`, for which the results for the Ki in [1], in series [2] and in series [3] were 1300 nM, > 200 µM and 100 nM, respectively. Moreover, the CC50 in [4], in series [5] and in [6] was > 100 µg/mL in each case. The Activity entry (in the series with L1210; in the series with CCRF-CEM; with HL-60; in [7]) was “Non-toxic” each time.
Regarding `N#CCN(CCn1cnc2c(=O)[nH]c(N)nc21)CCP(=O)(O)O`, the figures for the CC50 in [4], in series [5] and in series [6] were 53 µg/mL (≈ 155 µM), > 100 µg/mL and > 100 µg/mL, respectively. The Activity result (in the series with L1210; in the series with CCRF-CEM; with HL-60; in [7]) was “Non-toxic” in each case.
As to `N#CCCCN(CCn1cnc2c(=O)[nH]cnc21)CCP(=O)(O)O`, the Ki in series [1] is 6000 nM; in series [2] it was > 230 µM; in series [3] it was 29000 nM. The CC50 in [4], in series [5] and in series [6] was > 100 µg/mL throughout. The Activity entry (with L1210; with CCRF-CEM; in the series on HL-60; in series [7]) was “Non-toxic” in each case.
On to `O=c1[nH]cnc2c1ncn2CCN(CCP(=O)(O)O)CCP(=O)(O)O`, for which the inhibition constant (Ki) was determined as 13 µM in [2] and 3000 nM in series [3]. Further, the CC50 in [4], in series [5] and in series [6] was > 100 µg/mL throughout. Also, the Activity entry (in the series with L1210; with CCRF-CEM; in the series with HL-60; in [7]) was “Non-toxic” throughout.
